Data from ChEMBL document CHEMBL3046679, “Design, synthesis, and biological activities of arylmethylamine substituted chlorotriazine and methylthiotriazine compounds” (J Agric Food Chem, 2011).
Calls of active or inactive are those of the source. The rule behind the calls is not given here.

Tests used:
Uromyces viciae-fabae = experiment: Fungicidal activity against Uromyces viciae-fabae assessed as inhibition of mycelia growth at 100 ppm; format: functional, organism-based
In short: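 Leaf-piece assay on bean at 100 ppm, with compound applied before spore inoculation and two replicates. Each well scored 99 for complete inhibition, 55 for partial and 0 for none; value is the mean score across replicates.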

Lolium perenne = experiment: Herbicidal activity against Lolium perenne (perennial ryegrass) assessed as growth inhibition at 1 kg/ha preemergence treatment by glasshouse test; format: functional; conditions: pre-emergence, read-out: GI
In short: (§1)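 Glasshouse screen with pre- or postemergence application at 1.0 kg/ha. Result given as percent inhibition of plant growth; norflurazon and glyphosate used as controls.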

Amaranthus retroflexus = experiment: Herbicidal activity against Amaranthus retroflexus assessed as growth inhibition at 1 kg/ha preemergence treatment by glasshouse test; format: functional; conditions: pre-emergence, read-out: GI; in short: as §1
Arabidopsis thaliana = experiment: Herbicidal activity against Arabidopsis thaliana assessed as growth inhibition at 10 ppm by 96-well plate test; format: functional; conditions: read-out: GI
In short: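 96-well plate herbicide screen: Arabidopsis thaliana at 10 ppm and Poa annua at 32 ppm, two replicates. Plates incubated seven days in a controlled-environment cabinet. Each replicate scored 0 (no visible effect) or 99 (herbicidal effect); values are the mean of the two. Atrazine used as reference.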

Pyrenophora teres = experiment: Fungicidal activity against Pyrenophora teres assessed as inhibition of disease development in compound treated leaf pieces at 20 ppm relative to untreated control (barley-preventative); format: functional
In short: (§2)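 Preventative leaf-piece test on host tissue (tomato, vine, wheat or barley). Formulated compound applied at 200, 60 and 20 ppm before spore inoculation. Disease scored 3–9 days after inoculation, depending on the pathogen, as percent inhibition of disease development versus untreated controls. Values are the mean across replicates.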

Puccinia triticina [1] = experiment: Fungicidal activity against Puccinia triticina assessed as inhibition of disease development in compound treated leaf pieces at 20 ppm relative to untreated control (wheat-curative); format: functional
In short: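 Curative wheat leaf-piece test against Puccinia triticina. Leaf pieces inoculated with spores first, then treated with formulated compound at 200, 60 or 20 ppm. Disease scored 3–9 days after inoculation as percent inhibition versus untreated controls. Values are the mean across replicates.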

Puccinia triticina [2] = experiment: Fungicidal activity against Puccinia triticina assessed as inhibition of disease development in compound treated leaf pieces at 20 ppm relative to untreated control (wheat-preventative); format: functional; in short: as §2
Puccinia triticina [3] = experiment: Fungicidal activity against Puccinia triticina assessed as inhibition of disease development in compound treated leaf pieces at 60 ppm relative to untreated control (wheat-preventative); format: functional; in short: as §2
Plasmopara viticola = experiment: Fungicidal activity against Plasmopara viticola assessed as inhibition of disease development in compound treated leaf pieces at 60 ppm relative to untreated control (grapevine-preventative); format: functional; in short: as §2
Parastagonospora nodorum = experiment: Fungicidal activity against Phaeosphaeria nodorum assessed as inhibition of disease development in compound treated leaf pieces at 200 ppm relative to untreated control (wheat preventative); format: functional
In short: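 Wheat leaf pieces treated with formulated compound (200, 60 and 20 ppm) before inoculation with pathogen spores. Disease development assessed 3–9 days after inoculation, depending on the assay. Scored as percent inhibition relative to untreated controls; value is the mean across replicates.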

Heliothis virescens = experiment: Insecticidal activity against Lepidoptera Heliothis virescens (tobacco budworm) assessed as mortality at 1000 ppm by leaf-disk assay; format: functional, organism-based
In short: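 Leaf-disk assay at 1000 ppm, three replicates. Plates kept 5–9 days in controlled-environment cabinets. Mortality judged against untreated wells: 99 for significant mortality, 0 otherwise. Values are the mean of three; thiamethoxam and indoxacarb used as positive controls.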

CC(C)Nc1nc(Cl)nc(NCc2ccc(F)cc2)n1
inhibition (Uromyces viciae-fabae): Active | inhibition of growth at 1000 g/ha (Lolium perenne): 30% | inhibition of growth at 1000 g/ha (Amaranthus retroflexus): 100% | inhibition of growth at 10 ppm (Arabidopsis thaliana): 99% | inhibition at 20 ppm (Pyrenophora teres): 0% | inhibition at 20 ppm (Puccinia triticina [1]): 20% | inhibition at 20 ppm (Puccinia triticina [2]): 0% | inhibition at 60 ppm (Puccinia triticina [3]): 20% | inhibition at 60 ppm (Plasmopara viticola): 20% | inhibition at 200 ppm (Parastagonospora nodorum): 70% | mortality (Heliothis virescens): inactive
